This note sets out measurements from ChEMBL document CHEMBL2069194, “Synthesis of sulfur containing dihydro-pyrrolo derivatives and their biological evaluation as antioxidants” (Bioorg Med Chem, 2012).

Experiment [1] has as its system Radical scavenging activity. The experiment in a line: Antioxidant activity assessed as reduction of DPPH radical generation at 50 uM incubated for 20 mins at room temperature. The class given is functional. Also noted: scale not given: the % may be the effect or the level left. In outline:
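DPPH radical interaction in ethanol, compound final 50 µM (equimolar with DPPH); ethanol as control. Absorbance at 517 nm read after 20 min at room temperature.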

For another experiment, the system named is Glycine max. Nature of the experiment: Inhibition of soybean lipoxygenase using sodium linoleate substrate at 100 uM. In outline: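 Soybean lipoxygenase (0.2 mL of 1/9 × 10^-4 w/v solution in saline) incubated at room temperature with compound in ethanol and sodium linoleate 100 µM. Conversion to 13-hydroperoxylinoleic acid recorded at 234 nm, compared against caffeic acid 600 µM as standard inhibitor.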

Experiment [2] in a line: Antioxidant activity assessed as inhibition of linoleic acid peroxidation at 100 uM by AAPH assay by UV spectrometry. It is filed as functional. In outline:
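Linoleic acid dispersion (10 µL of 16 mM) in 0.05 M phosphate buffer pH 7.4 at 37 °C; oxidation started under air by adding 50 µL of 40 mM AAPH, with 10 µL aliquots of compound present. Conjugated diene hydroperoxide formation followed as rise in absorbance at 234 nm; blank run contained same DMSO level.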

Molecules are shown by their SMILES. Activity calls are given as the source filed them. The calls are words filed in the database; no cut-off is given here.

For `CCSC1=N[C@H](C(=O)OC)[C@@H]2C(=O)N(c3ccccc3)C(=O)[C@H]12` (relative stereo), the outcome in experiment [1] was inactive. Moreover, the inhibition with Glycine max was 26%; in experiment [2] it was 89%.

Consider `Cc1c(C)c2c(c(C)c1O)CCC(C)(C(=O)O)O2` (stereo not drawn), for which the inhibition in experiment [2] worked out at 63%.

For `CCCSC1=N[C@H](C(=O)OC)[C@@H]2C(=O)N(c3ccccc3)C(=O)[C@H]12` (relative stereo), the Activity in experiment [1] worked out at 9%. For the same molecule, the inhibition in the experiment with Glycine max was found to be 39%; in experiment [2], 86%.

Regarding `COC(=O)[C@@H]1N=C(SC)[C@H]2C(=O)N(c3ccccc3)C(=O)[C@H]21` (relative stereo), the Activity in experiment [1] came to 26%. The inhibition came out at 51% in the experiment with Glycine max and 93% in experiment [2].

As to `COC(=O)[C@H]1N=C(SC(C)C)[C@H]2C(=O)N(c3ccccc3)C(=O)[C@H]21` (relative stereo), in experiment [1], the Activity came to 13%. Also, the results for the inhibition (in the experiment with Glycine max; in experiment [2]) were 44% and 72%, respectively.

Take `CC(Cc1ccc(O)c(O)c1)C(C)Cc1ccc(O)c(O)c1` (stereo not drawn): in experiment [1], the Activity was determined as 81%. In the experiment on Glycine max, this molecule had an inhibition of 64%.

Consider `CCCCSC1=N[C@H](C(=O)OC)[C@@H]2C(=O)N(c3ccccc3)C(=O)[C@H]12` (relative stereo), for which, in experiment [1], the Activity was found to be 7%. Besides, the inhibition with Glycine max was 56%; in experiment [2], 89%.

As to `CCSC1=N[C@@H](C(=O)OC)[C@@H]2C(=O)N(c3ccccc3)C(=O)[C@H]12` (relative stereo), the Activity in experiment [1] was 11%. Besides, the figures for the inhibition (in the experiment on Glycine max; in experiment [2]) were 81% and 91%, respectively.

Turning to `CCCCSC1=N[C@@H](C(=O)OC)[C@@H]2C(=O)N(c3ccccc3)C(=O)[C@H]12` (relative stereo), the Activity in experiment [1] came to 11%. For the same molecule, the inhibition in the experiment on Glycine max amounted to 91%; in experiment [2], 82%.

Consider `COC(=O)[C@H]1N=C(SC)[C@H]2C(=O)N(c3ccccc3)C(=O)[C@H]21` (relative stereo), for which, in experiment [1], the Activity turned out to be 8%. The inhibition in experiment [2] was found to be 84%.

Regarding `COC(=O)[C@H]1N=C(SCc2ccccc2)[C@H]2C(=O)N(c3ccccc3)C(=O)[C@H]21` (relative stereo), in experiment [1], the Activity amounted to 11%. Moreover, the inhibition is 73% in the experiment with Glycine max and 76% in experiment [2].

Turning to `COC(=O)[C@@H]1N=C(SCc2ccccc2)[C@H]2C(=O)N(c3ccccc3)C(=O)[C@H]21` (relative stereo), the Activity in experiment [1] turned out to be 15%. Further, the inhibition stood at 83% in the experiment on Glycine max and 98% in experiment [2].

Regarding `COC(=O)[C@@H]1N=C(SC(C)C)[C@H]2C(=O)N(c3ccccc3)C(=O)[C@H]21` (relative stereo), in experiment [1], the Activity came to 12%. The inhibition stood at 49% in the experiment on Glycine max and 89% in experiment [2].

In the case of `CCCSC1=N[C@@H](C(=O)OC)[C@@H]2C(=O)N(c3ccccc3)C(=O)[C@H]12` (relative stereo), the Activity in experiment [1] was 7%. Besides, the figures for the inhibition (in the experiment on Glycine max; in experiment [2]) were 43% and 86%, respectively.
